Assay outcomes from PubChem BioAssay.
TPT1 inhibitor: Candida albicans TPT1 enzyme inhibitors, primary screen, biochemical, fluorescence polarization | recombinant caTPT1, FP RNA substrate dephosphorylation | inhibition, % at 5 µM | hit rate 0.81% among 300,000 | tRNA 2'-phosphotransferase TPT1 (Candida albicans SC5314);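 active means inhibition above the mean of all tested compounds plus 3 SD, set per screening campaign, cut at about 24% in these data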
HNF4A DNA FP: change in binding of human HNF4A to DNA, primary screen, biochemical, fluorescence polarization, FITC-DNA. 1 h. activity change, % at 10 µM. hit rate 0.3% among 360,000. Hepatocyte nuclear factor 4-alpha (Homo sapiens), P41235; in the data active means activity change above about 30%, passing the limit was not always enough
CSN deneddyl inh: inhibitors of CSN-mediated cullin deneddylation, primary screen, biochemical, fluorescence polarization, uHTS. Purified CSN, SCF-Nedd8-OG deneddylation. hit rate 0.38% among 360,000. inhibition, % at 12.5 µM. COP9 signalosome complex subunit 5 (Homo sapiens), Q92905;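 active means pattern-corrected inhibition above about 35%, with an unprinted fluorescence ratio check between 0.5 and 1.5, limit read from the data, passing the limit was not always enough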
Target sequence (Q92905 whole entry, looked up, one chain of several): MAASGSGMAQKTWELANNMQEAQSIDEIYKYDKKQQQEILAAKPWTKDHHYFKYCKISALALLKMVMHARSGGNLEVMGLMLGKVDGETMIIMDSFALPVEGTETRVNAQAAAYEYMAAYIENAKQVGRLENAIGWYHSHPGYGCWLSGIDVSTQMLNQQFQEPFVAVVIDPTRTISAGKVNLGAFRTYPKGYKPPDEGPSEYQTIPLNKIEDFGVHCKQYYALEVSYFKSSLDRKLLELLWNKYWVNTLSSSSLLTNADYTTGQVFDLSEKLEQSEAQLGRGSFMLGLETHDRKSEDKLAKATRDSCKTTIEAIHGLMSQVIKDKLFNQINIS
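Detection – fluorescence polarization · System – HEK293T-derived human Csn5 enzyme · Controls – substrate-only high control, full reaction low control · Timing – 90 min, room temperature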
Rpn11 inh: Rpn11 (PSMD14) deubiquitinase inhibitors, primary screen, biochemical, fluorescence polarization, uHTS; AID 588493, 2011; 26S proteasome non-ATPase regulatory subunit 14 (Homo sapiens), O00487; human 26S proteasome, Ub4-pepOG fluorescence polarization; 20S core pre-blocked with epoxomicin; calls only at 20 µM; hit rate 0.59% among 360,000;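 active means inhibition at 20 µM, scaled to each plate's controls, above about 33%, limit read from the data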
Target sequence (O00487 whole entry, looked up): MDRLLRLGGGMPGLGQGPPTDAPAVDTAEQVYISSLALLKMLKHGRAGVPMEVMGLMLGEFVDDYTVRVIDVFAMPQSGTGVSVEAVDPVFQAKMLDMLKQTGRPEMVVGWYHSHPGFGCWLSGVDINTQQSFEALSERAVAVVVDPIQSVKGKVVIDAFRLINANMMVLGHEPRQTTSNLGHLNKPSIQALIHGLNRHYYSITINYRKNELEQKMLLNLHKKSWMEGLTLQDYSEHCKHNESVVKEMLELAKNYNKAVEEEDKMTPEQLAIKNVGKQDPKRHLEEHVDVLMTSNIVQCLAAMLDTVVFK
TPT1 inh confirm: Candida albicans TPT1 inhibitors, confirmation, biochemical, fluorescence polarization, triplicate. recombinant caTPT1, RNase T1 coupled. hit rate 74% among 2,400. inhibition, % at 5 µM. shares compounds with TPT1 inhibitor;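 active means inhibition above the primary screen limit, the mean inhibition of all tested compounds plus 3 SD, cut at about 25% in these data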
RNase T1 counter: RNase T1 inhibitors, counter-screen for TPT1 inhibitor project, biochemical, fluorescence polarization; shares compounds with TPT1 inhibitor; RNase T1 cleavage, 1536-well; inhibition, % at 5 µM; hit rate 83% among 2,400; AID 2153, 2009;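 active means inhibition above the solvent-only control well mean plus 3 SD, limit set per screening run, cut at about 23% in these data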;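 further: inhibitors block cleavage so intact labeled substrate keeps polarization high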
Rpn11 confirm: Rpn11 (PSMD14) deubiquitinase inhibitors, confirmation, biochemical, fluorescence polarization, single concentration | shares compounds with Rpn11 inh | purified human 26S proteasome, Ub4-pepOG fluorescence polarization; proteasome pretreated with epoxomicin | inhibition, % at 20 µM | hit rate 29% among 1,900
MMP-2 counter-1: MMP-2 enzyme inhibition, confirmation, counter-screen for RPN11 inhibitor project, biochemical, fluorescence, single concentration | shares compounds with Rpn11 inh | recombinant MMP-2, FRET peptide cleavage fluorescence | inhibition, % at 20 µM | hit rate 4% among 1,900;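 further: human MMP-2 activated beforehand with APMA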
Thrombin inh: bovine thrombin protease inhibition, confirmation, counter-screen for Rpn11 inhibitor project, biochemical, fluorescence polarization, single concentration | inhibition, % at 20 µM | shares compounds with Rpn11 inh | bovine thrombin cleavage of Ub4-pepOG | hit rate 13% among 1,900;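 active means mean inhibition at least 40% at 20 µM, or signal 3 deviations below plate average, so some actives read negative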
CSN deneddyl val: Csn5 deneddylation inhibitors, confirmation, biochemical, fluorescence polarization, single concentration, SCF-Nedd8OG substrate; shares compounds with CSN deneddyl inh; Csn5 deneddylation of SCF-Nedd8OG, 90 min; inhibition, % at 16.6 µM; hit rate 62% among 540; in the data active means inhibition above about 50%
MMP-2 counter-2: MMP-2 protease inhibition counter-screen, confirmation, counter-screen for CSN deneddylation inhibitor project, biochemical, fluorescence, single concentration | shares compounds with CSN deneddyl inh | recombinant MMP-2, FRET substrate fluorescence, 60 min | inhibition, % at 16.6 µM | hit rate 33% among 540 | AID 720655, 2013;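 active means corrected plate-normalized z-score of 5 or more, or -5 or less, or inhibition of 15% or more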
Thrombin counter: thrombin (bovine) inhibition, counter-screen for CSN hits; shares compounds with CSN deneddyl inh; bovine thrombin cleavage of Ub4-pepOG, fluorescence polarization; inhibition, % at 16.6 µM; hit rate 49% among 540;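 active means inhibition at or above a set limit, with a fluorescence interference ratio between 0.5 and a set maximum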
HNF4A confirm: change in HNF4A binding to DNA, retest, confirmation, biochemical, fluorescence polarization, FITC-DNA; shares compounds with HNF4A DNA FP; 1 h; activity change, % at 12.5 µM; hit rate 99% among 210; call rule not given here
Large screens that a line does not name were inactive (follow-up assays come after a bar, where shown). Only some compounds are listed: those with a hit (about 1.5% of all), similar ones and a draw of the others. Unless noted, no stated cut-off is given here; in the data, active means inhibition above about 40%; inactive means the rest.

O=C1NC(=O)N(c2ccc3c(c2)OCO3)C(=O)/C1=C\c1ccsc1	none
CC[N+](CC)(CC)CC	none
CCn1c(O)c(/C=N/N2CCOCC2)c(=O)n(CC)c1=S	none
O=C1NC(=O)N(Cc2ccccc2)C(=O)/C1=C/C=C/c1ccco1	TPT1 inhibitor 75, HNF4A DNA FP 42, CSN deneddyl inh 121 (not shown: Rpn11 inh) | TPT1 inh confirm 50 | RNase T1 counter 68 | CSN deneddyl val 71 | MMP-2 counter-2 inactive | Thrombin counter 22
O=P(NS(=O)(=O)c1ccccc1)(Oc1ccccc1)Oc1ccccc1	none
O=C(N/N=C/c1c(O)n(CCc2ccccc2)c(=O)[nH]c1=O)c1ccncc1	none
O=C1CC(=O)N(c2cccc(Br)c2)C(=O)N1	none
O=C(NN=Cc1ccc(N(CCCl)CCCl)cc1)C(=O)c1c[nH]c2ccccc12	Rpn11 inh active (no result: TPT1 inhibitor) | Rpn11 confirm 57 | MMP-2 counter-1 inactive | Thrombin inh inactive
O=c1[nH]c(=O)n(Cc2ccccc2)c(O)c1C=NCCCO	TPT1 inhibitor 48, HNF4A DNA FP 35 (not shown: Rpn11 inh) | TPT1 inh confirm 62 | RNase T1 counter 76 | HNF4A confirm 61
O=c1[nH]c(=O)n(Cc2ccccc2)c(O)c1/C=N/NCCO	Rpn11 inh active | Rpn11 confirm inactive | MMP-2 counter-1 inactive | Thrombin inh inactive
Cc1cc(C)cc(N2C(=O)/C(=C\c3ccc(N4CCN(C)CC4)o3)C(=O)NC2=S)c1	TPT1 inhibitor 140, CSN deneddyl inh 76 (not shown: Rpn11 inh) | TPT1 inh confirm 151 | RNase T1 counter 141 | CSN deneddyl val 103 | MMP-2 counter-2 -48 | Thrombin counter inactive
Cc1ccccc1OCCN=Cc1c(O)n(C)c(=O)n(C)c1=O	none
COc1ccc(CCn2c(O)c(C=Nc3ccccc3F)c(=O)[nH]c2=O)cc1OC	Rpn11 inh active | Rpn11 confirm inactive | MMP-2 counter-1 inactive | Thrombin inh inactive
COc1ccc(CN2C(=O)NC(=O)/C(=C/c3ccc([N+](=O)[O-])s3)C2=O)cc1	TPT1 inhibitor 27, CSN deneddyl inh 42, Rpn11 inh active | TPT1 inh confirm 56 | RNase T1 counter 72 | CSN deneddyl val inactive | MMP-2 counter-2 inactive | Thrombin counter inactive
O=C(N/N=C/c1c(O)n(CCc2ccc(F)cc2)c(=O)[nH]c1=O)c1ccccc1	Rpn11 inh active | Rpn11 confirm inactive | MMP-2 counter-1 inactive | Thrombin inh inactive
Cc1cc(/C=C2/C(=O)NC(=O)N(c3ccc(Br)cc3)C2=O)c(C)n1C	Rpn11 inh active | Rpn11 confirm inactive | MMP-2 counter-1 inactive | Thrombin inh inactive
COc1ccc(CN2C(=O)NC(=O)/C(=C\c3ccco3)C2=O)cc1	TPT1 inhibitor 80, CSN deneddyl inh 62, Rpn11 inh active | TPT1 inh confirm 33 | RNase T1 counter 47 | Rpn11 confirm 122 | MMP-2 counter-1 inactive | Thrombin inh inactive | MMP-2 counter-2 20 | Thrombin counter 15
O=C(C(=O)N1CCOCC1)c1cn(Cc2ccc(F)cc2)c2ccccc12	none
COc1cccc(N2C(=O)/C(=C/c3ccc(C)o3)C(=O)NC2=S)c1	TPT1 inhibitor 35, CSN deneddyl inh 37 (not shown: Rpn11 inh) | TPT1 inh confirm 35 | RNase T1 counter 44 | CSN deneddyl val 88 | MMP-2 counter-2 32 | Thrombin counter 26
CCOC(=O)[C@]12Cc3cc(C)ccc3[C@H]1N(C(C)C)C(=O)c1ccccc12	none (no result: TPT1 inhibitor, Rpn11 inh)
O=c1[nH]c(=S)n(-c2ccccc2)c(O)c1/C=N/N1CCCCC1c1cccnc1 (stereo not given)	TPT1 inhibitor 30, HNF4A DNA FP 36, CSN deneddyl inh 37 (not shown: Rpn11 inh) | TPT1 inh confirm inactive | RNase T1 counter 31 | HNF4A confirm 61
CCOC(=O)[C@]12Cc3cc(C)ccc3[C@H]1N(C1CCCCC1)C(=O)c1cc(OC)ccc12	none (no result: TPT1 inhibitor, Rpn11 inh)
O=C(N/N=C/c1c(O)n(-c2cccc3ccccc23)c(=O)[nH]c1=O)c1ccncc1	TPT1 inhibitor 45, HNF4A DNA FP 39 (not shown: Rpn11 inh) | TPT1 inh confirm 51 | RNase T1 counter 66 | HNF4A confirm 49
Cc1cccc(N2C(=O)NC(=O)/C(=C\c3cnc(-c4ccccc4)nc3)C2=O)c1	none
C[C@@H]1C(=O)O[C@H]2[C@H](O)[C@]34[C@@H]5OC(=O)[C@]3(OC3OC(=O)[C@H](O)C34[C@H](C(C)(C)C)[C@@H]5O)[C@@]12O (stereo not given in full)	none (no result: TPT1 inhibitor)
COc1ccc(/C=C2/C(=O)N(Cc3ccco3)C(=O)N(C(C)C)C2=O)cc1	TPT1 inhibitor 57, CSN deneddyl inh 99, Rpn11 inh active | TPT1 inh confirm inactive | RNase T1 counter inactive | CSN deneddyl val inactive | MMP-2 counter-2 inactive | Thrombin counter 56
O=C1CC(=O)N(c2ccccc2F)C(=O)N1	none
